From ChEMBL document CHEMBL1147740, “Synthesis and biological activity of isoxazolidinyl polycyclic aromatic hydrocarbons: potential DNA intercalators” (J Med Chem, 2006) come the findings set out here.

SMILES strings stand for the structures. Values after ≈ are worked out from the molar mass of the structure shown. Active and inactive are the calls of the source. The calls are words filed in the database; no cut-off is given here.

The subject of test [1] is MOLT-3. Put plainly: Cytotoxicity against MOLT3 Leukemia cells by MTS assay. The class given is functional, cell-based, Homo sapiens. Conditions: Homo sapiens, MOLT-3. The gist of the method:
(§1)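 MTS tetrazolium reduction assay; cells grown under optimal culture conditions for 20 h with compound at 10 to 500 µM or without it; MTS reagent then added for 1 h at 37 °C, humidified 5% CO2; absorbance read at 490 nm. Triplicate. IC50 is the concentration giving 50% reduction of absorbance.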

The next test has as its system THP-1. Put plainly: Cytotoxicity against THP1 Leukemia cells by MTS assay. The class given is functional, cell-based, Homo sapiens. Conditions: Homo sapiens, THP-1. The procedure, abridged:
as §1

In the next test the test system is U-937. In words: Cytotoxicity against U937 Lymphoma cells by MTS assay. The class given is functional, cell-based, Homo sapiens. Conditions: Homo sapiens, U-937. The gist of the method:
as §1

The subject of test [2] is Vero. In words: Cytotoxicity against normal vero kidney cells by MTS assay. The class given is functional, cell-based, Chlorocebus sabaeus. Conditions: Chlorocebus sabaeus, Vero. The procedure, abridged: as §1
Test [3] has as its system MOLT-3. Put plainly: Cytotoxicity against MOLT3 Leukemia cells after 24 hrs of treatment. Conditions: Homo sapiens, MOLT-3, 24 h. The class given is functional, cell-based. The gist of the method: (§2)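 Trypan blue exclusion; cells exposed under optimal culture conditions to new compounds at 10 to 500 µM (actinomycin D 1 to 200 µM) or control medium for the stated time. CC50 is the concentration causing 50% toxicity by trypan blue.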

The subject of test [4] is MOLT-3. Put plainly: Cytotoxicity against MOLT3 Leukemia cells after 48 hrs of treatment. The class given is functional, cell-based. Conditions: Homo sapiens, MOLT-3, 48 h. The gist of the method:
as §2

In test [5] the test system is MOLT-3. Put plainly: Cytotoxicity against MOLT3 Leukemia cells after 72 hrs of treatment. Conditions: Homo sapiens, MOLT-3, 72 h. It is filed as functional, cell-based. The procedure, abridged: as §2
Test [6] deals with MOLT-3. In words: Potentiation of fas-mediated apoptosis in MOLT3 cells. It is filed as functional, cell-based. Conditions: Homo sapiens. The gist of the method:
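MOLT-3 cells given anti-fas antibody (CH11) at 25, 50 or 100 ng/mL, alone or immediately after compound at 25 or 50 µM. Cultured 20 h, stained with acridine orange, and apoptosis scored by fluorescence microscopy.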

Another test deals with HEL. Put plainly: Antiviral activity against HEL cells. Conditions: Homo sapiens, HEL; read-out: MCC. The class given is functional, Homo sapiens. The gist of the method: (§3)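 Cytotoxicity scored as the concentration giving a microscopically detectable alteration of normal cell morphology in HEL, HeLa or Vero cells.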
Test [7] relates to Vero. In words: Antiviral activity against vero cells. The class given is functional, Chlorocebus sabaeus. Conditions: Chlorocebus sabaeus, Vero; read-out: MCC. The procedure, abridged:
as §3

The test system of a further test is HeLa. Put plainly: Antiviral activity against HeLa cells. It is filed as functional, Homo sapiens. Conditions: Homo sapiens, HeLa; read-out: MCC. The procedure, abridged: as §3
Test [8] concerns Human alphaherpesvirus 1. Put plainly: Antiviral activity against Herpes simplex virus 1 KOS strain in HEL cells. The class given is functional, Human herpesvirus 1 strain KOS. Conditions: Human alphaherpesvirus 1, KOS. The gist of the method:
(§4)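 Minimum inhibitory concentration (µg/mL) needed to reduce virus-induced cytopathogenicity by 50%; HSV strains in HEL cells, Punta Toro virus in Vero cells.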

Another test has as its system Human alphaherpesvirus 2. Put plainly: Antiviral activity against Herpes simplex virus 2 G strain in HEL cells. It is filed as functional. Conditions: Human alphaherpesvirus 2, G. The gist of the method:
as §4

Another test relates to Vaccinia virus. Put plainly: Antiviral activity against Vaccinia virus in HEL cells. It is filed as functional. Conditions: Orthopoxvirus vaccinia. The procedure, abridged: (§5)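 Virus infection of HEL cell cultures. The endpoint is the minimum inhibitory concentration (µg/mL) that reduces virus-induced cytopathogenicity by 50%.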
Test [9] concerns Vesicular stomatitis virus. In words: Antiviral activity against Vesicular stomatitis virus in HEL cells. It is filed as functional. The gist of the method:
as §5

Test [10] concerns Human alphaherpesvirus 1. In words: Antiviral activity against herpes simplex virus 1 TK- KOS ACVr strain in HEL cells. Conditions: Human alphaherpesvirus 1, TK- KOS ACVr; read-out: MIC50. The class given is functional. The gist of the method:
as §4

In another test the test system is Human respirovirus 3. In words: Antiviral activity against Parainfluenza-3 virus in vero cells. It is filed as functional. The gist of the method:
(§6)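 Virus infection of Vero cell cultures. The endpoint is the minimum inhibitory concentration (µg/mL) that reduces virus-induced cytopathogenicity by 50%.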

The subject of test [11] is Mammalian orthoreovirus 1. In words: Antiviral activity against Reovirus 1 in vero cells. The class given is functional. The procedure, abridged: as §6
A further test has as its system Sindbis virus. In words: Antiviral activity against Sindbis virus in vero cells. It is filed as functional. The gist of the method: as §6
For test [12], the system named is Coxsackievirus B4. Put plainly: Antiviral activity against Coxsackie virus B4 in vero cells. Conditions: Enterovirus B. The class given is functional. The gist of the method: as §6
Another test relates to Punta Toro virus. In words: Antiviral activity against Punta Toro virus in vero cells. The class given is functional. Conditions: Punta Toro virus; read-out: MIC50. The gist of the method:
as §4

Test [13] relates to Respiratory syncytial virus. In words: Antiviral activity against Respiratory syncytial virus in HeLa cells. Conditions: human respiratory syncytial virus. It is filed as functional. The gist of the method:
(§7)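 Virus infection of HeLa cell cultures. The endpoint is the minimum inhibitory concentration (µg/mL) that reduces virus-induced cytopathogenicity by 50%.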

Test [14] has as its system Coxsackievirus B4. Put plainly: Antiviral activity against Coxsackie virus B4 in HeLa cells. It is filed as functional. Conditions: Enterovirus B. The procedure, abridged:
as §7

Test [15] deals with Vesicular stomatitis virus. Put plainly: Antiviral activity against Vesicular stomatitis virus in HeLa cells. It is filed as functional. The gist of the method:
as §7

Take `OC[C@@H]1C[C@H](c2c3ccccc3cc3ccccc23)N(Cc2ccccc2)O1` (racemic): the IC50 in the test on MOLT-3 [1] is > 500 µM.

Regarding `CN1O[C@H](CO)C[C@@H]1c1ccc2ccc3cccc4ccc1c2c34` (racemic), the IC50 worked out at 107 µM with THP-1, 112 µM in the test on MOLT-3 [1], 111 µM with U-937 and 159 µM in the test on Vero [2]. For the same compound, the AC50 in the test with MOLT-3 [3] stood at 118 µM; in the test with MOLT-3 [4] it was 71 µM; with MOLT-3 [5], 67 µM. Moreover, the CC50 in the test with MOLT-3 [3] came to 278 µM; in the test with MOLT-3 [4], 168 µM; in the test on MOLT-3 [5] it was 133 µM.

For `OC[C@@H]1C[C@H](c2cc3ccccc3c3ccccc23)N(Cc2ccccc2)O1` (racemic), the result in the test on MOLT-3 [6] was Active. Further, the IC50 in the test with THP-1 was found to be 50 µM; in the test with MOLT-3 [1] it was 78 µM; in the test with U-937, 54 µM; with Vero [2] it was 63 µM. The compound also gave an AC50 with MOLT-3 [3] of 69 µM. In the test with MOLT-3 [3], this compound gave a CC50 of 73 µM.

For `CN1O[C@H](CO)C[C@@H]1c1cc2ccccc2c2ccccc12` (racemic), the IC50 was 169 µM with THP-1, 125 µM with MOLT-3 [1], 153 µM in the test on U-937 and 246 µM in the test with Vero [2]. The MCC in the test on HEL was determined as 400 µg/mL; in the test on Vero [7], 80 µg/mL; in the test on HeLa it was 80 µg/mL. The MIC50 in the test with Human alphaherpesvirus 1 [8] was > 80 µg/mL; against Human alphaherpesvirus 2, > 80 µg/mL; in the test with Vaccinia virus, > 80 µg/mL; in [9] it was > 80 µg/mL; in the test on Human alphaherpesvirus 1 [10], 48 µg/mL (≈ 164 µM); against Human respirovirus 3, > 16 µg/mL. The MIC50 in test [11] was > 16 µg/mL; in the test on Sindbis virus it was > 16 µg/mL; in the test on Coxsackievirus B4 [12] it was > 16 µg/mL; in the test on Punta Toro virus, 9.6 µg/mL (≈ 32.7 µM); in test [13] it was > 16 µg/mL; in the test with Coxsackievirus B4 [14], > 16 µg/mL. Also, the MIC50 in test [15] was > 16 µg/mL.

`CN1O[C@@H](CO)C[C@@H]1c1c2ccccc2cc2ccccc12` (racemic): in the test with MOLT-3 [1], the IC50 was > 500 µM.

As to `OC[C@@H]1C[C@H](c2ccc3ccc4cccc5ccc2c3c45)N(Cc2ccccc2)O1` (racemic), the IC50 in the test on THP-1 was determined as 192 µM; with MOLT-3 [1] it was 127 µM; in the test on U-937 it was 193 µM; with Vero [2], 301 µM. In addition, the results for the AC50 in the test with MOLT-3 [3], in the test with MOLT-3 [4] and in the test on MOLT-3 [5] were > 500 µM, 97 µM and 67 µM, respectively. For the same compound, the CC50 is > 500 µM with MOLT-3 [3], 97 µM in the test with MOLT-3 [4] and 58 µM in the test on MOLT-3 [5].

With `OC[C@H]1C[C@H](c2c3ccccc3cc3ccccc23)N(Cc2ccccc2)O1` (racemic), in the test with MOLT-3 [1], the IC50 is > 500 µM.
